# Experimental data taken from PMC5546011 (Journal of medicinal chemistry, 2017).
# “Also recorded” adds a separate entry of the source. Where two headings read alike, the source gives them in different places.
# Tests used:
# [1] = target: T1, human κ-opioid receptor (Homo sapiens, UniProt P41145); test: Inhibition of forskolin-induced cAMP accumulation, KOR; type: cell-based; conditions: result in words
# [2] = tested on: mice; test: Warm-water tail-withdrawal assay; type: in vivo; conditions: 50°C warm-water tail withdrawal, 2 mg/kg i.p.
# [3] = tested on: mice; test: Intradermal formalin assay; type: in vivo
# [4] = Rat liver microsomal stability; conditions: rat liver microsomes 0.25 mg/mL, 10 μM compound, no NADPH, 37°C; result in words
# [5] = target: human μ-opioid receptor (Homo sapiens, UniProt P35372); test: Inhibition of forskolin-induced cAMP accumulation, MOR; type: cell-based
# How it was run: (§1)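 CHO-K1 HitHunter cells stably expressing human δ- or μ-opioid receptor, kept in F-12 with 10% FBS, 1% penicillin/streptomycin/L-glutamine and 800 μg/mL Geneticin at 37 °C, 5% CO2. cAMP accumulation was normalised to vehicle and forskolin-only controls.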
# [6] = target: human δ-opioid receptor (Homo sapiens, UniProt P41143); test: Inhibition of forskolin-induced cAMP accumulation, DOR; type: cell-based
# How it was run: as §1
# [7] = target: T1, human κ-opioid receptor; conditions: result in words; cited from earlier work
# [8] = 2% intradermal formalin, mice, i.p., vs vehicle/formalin controls
# [9] = 2% intradermal formalin, mice, i.p., result in words
# [10] = 2% intradermal formalin, mice, vs vehicle/formalin controls, result in words
# T1 sequence (P41145 whole entry): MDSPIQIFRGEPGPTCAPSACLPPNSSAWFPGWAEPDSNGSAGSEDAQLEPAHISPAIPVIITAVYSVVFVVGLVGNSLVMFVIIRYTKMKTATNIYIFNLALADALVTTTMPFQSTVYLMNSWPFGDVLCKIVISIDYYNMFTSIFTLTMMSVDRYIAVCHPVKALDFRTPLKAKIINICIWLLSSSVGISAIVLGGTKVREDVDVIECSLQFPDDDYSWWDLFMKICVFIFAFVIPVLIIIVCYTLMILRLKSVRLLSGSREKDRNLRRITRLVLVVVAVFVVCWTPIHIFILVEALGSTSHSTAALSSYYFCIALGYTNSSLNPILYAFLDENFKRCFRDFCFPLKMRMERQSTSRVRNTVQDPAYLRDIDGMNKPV
# Sequence of human μ-opioid receptor (P35372 whole entry): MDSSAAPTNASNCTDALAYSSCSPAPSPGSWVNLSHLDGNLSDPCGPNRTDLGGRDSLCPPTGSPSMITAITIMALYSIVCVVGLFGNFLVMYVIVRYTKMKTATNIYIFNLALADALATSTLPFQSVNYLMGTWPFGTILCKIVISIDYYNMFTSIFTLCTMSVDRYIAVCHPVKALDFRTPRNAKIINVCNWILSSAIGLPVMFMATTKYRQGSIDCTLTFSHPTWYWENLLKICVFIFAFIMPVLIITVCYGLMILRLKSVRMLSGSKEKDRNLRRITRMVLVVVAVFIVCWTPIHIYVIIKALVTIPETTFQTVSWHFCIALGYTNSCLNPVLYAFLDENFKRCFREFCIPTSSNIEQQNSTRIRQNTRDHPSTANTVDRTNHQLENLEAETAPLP
# Sequence of human δ-opioid receptor (P41143 whole entry): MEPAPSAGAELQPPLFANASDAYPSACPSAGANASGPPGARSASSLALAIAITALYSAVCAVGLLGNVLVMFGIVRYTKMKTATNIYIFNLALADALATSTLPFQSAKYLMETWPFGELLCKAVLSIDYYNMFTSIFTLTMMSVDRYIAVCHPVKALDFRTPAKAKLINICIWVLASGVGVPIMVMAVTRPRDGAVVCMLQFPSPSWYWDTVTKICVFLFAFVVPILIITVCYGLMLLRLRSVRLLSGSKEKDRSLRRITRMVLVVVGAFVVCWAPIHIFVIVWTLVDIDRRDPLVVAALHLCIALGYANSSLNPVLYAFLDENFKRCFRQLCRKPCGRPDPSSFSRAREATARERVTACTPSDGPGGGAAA
SMILES,time of significant analgesic effect compared to vehicle (%MPE time course) [2] [min],"time of significant reduction of phase two pain [3, 8] [min]","AUC of phase one (0-15 min) pain [3, 9]","AUC of phase two (15-60 min) pain [3, 9]","footpad edema at 60 min [3, 10]","percent remaining at 150 minutes, absence of NADPH [4]",further results
"COC(=O)[C@@H]1CCC(=O)[C@H]2[C@@]1(C)CC[C@H]1C(=O)O[C@H](c3ccoc3)C[C@]21C [compound 11, Methyl (2S,4aR,6aR,7R,10aS,10bR)-2-(furan-3-yl)-6a,10b-dimethyl-4,10-dioxododecahydro-2H-benzo[f]isochromene-7-carboxylate]",,,,,,,KOR activity [1]: complete loss of KOR activity; also recorded: completely inactive
"COC(=O)[C@@H]1C[C@H](OC(C)=O)C(=O)[C@H]2[C@@]1(C)CC[C@H]1C(=O)O[C@H](c3ccoc3)C[C@]21C [compound 9, salvinorin A, reference compound]",5 to 30,20 to 50,significant reduction,significant reduction,significant reduction in edema,,
"COc1ccc2c(c1)[C@]13CCCC[C@@H]1[C@H](C2)N(C)CC3 [dextromethorphan, dextromethorphan hydrobomide, reference compound]",,,,,,not metabolized,
"COC(=O)[C@@H]1C[C@]2(CCC(=O)O2)C(=O)[C@H]2[C@@]1(C)CC[C@H]1C(=O)O[C@H](c3ccoc3)C[C@]21C [compound 14, Methyl (2S,4aR,6aR,7R,9R,10aS,10bR)-2-(furan-3-yl)-6a,10b-dimethyl-4,5′,10-trioxododecahydro-2H,3′H,4H-spiro[benzo[f]isochromene-9,2′-furan]-7-carboxylate]",10 to 30,20 to 45,not significantly different from vehicle,reduced phase two pain,significant reduction in edema,less metabolized than 9,"EC50 [5]: > 10 µM; EC50 [6]: > 10 µM; time of significant attenuation of phase one pain [3, 8]: 10 min; effect on formalin pain behavior after pre-treatment with nor-BNI ([3]; KOR antagonist nor-BNI 10 mg/kg s.c. 24 hours prior, result in words): prevented"
COC(=O)[C@@H]1C=C(OC(=O)c2ccccc2)C(=O)[C@H]2[C@@]1(C)CC[C@H]1C(=O)O[C@H](c3ccoc3)C[C@]21C [Kurkinorin],,,,,,,KOR activity [7]: no KOR activity
